# Reference: ChEMBL document CHEMBL1142417, “Studies on quinones. Part 43: Synthesis and cytotoxic evaluation of polyoxyethylene-containing 1,4-naphthoquinones” (Bioorg Med Chem, 2008)
# pIC50: −log10 of the molar value.
# Tests used:
# MRC5 = assay: Cytotoxicity against human MRC5 cells after 72 hrs by MTT assay; format: cell-based; details: MRC5, 72 h
# Summary of the method: (§1)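 Cells seeded at 50,000 cells/mL and treated one day later for 3 days with compound at 0 up to 100 µM, with DMSO at 1% final. Untreated cells served as controls. Growth was read by MTT reduction, in sextuplicate. IC50 is the concentration giving 50% growth reduction. Media: AGS in Ham F-12; MRC-5, SK-MES-1 and J82 in MEM; all with 10% FBS at 37 °C and 5% CO2.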
# AGS = assay: Antitumor against human AGS cells after 72 hrs by MTT assay; format: functional, cell-based; summary of the method: as §1
# SK-MES-1 = assay: Antitumor against human SK-MES1 cells after 72 hrs by MTT assay; format: functional, cell-based; details: SK-MES-1, 72 h; summary of the method: as §1
# J82 = assay: Antitumor against human J82 cells after 72 hrs by MTT assay; format: functional, cell-based; details: J82, 72 h; summary of the method: as §1
# HL-60 = assay: Antitumor against human HL60 cells after 72 hrs by MTT assay; format: functional, cell-based; details: HL-60, 72 h
# Summary of the method: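 HL-60 leukemia cells kept in RPMI with 1 mM pyruvate and 10% heat-inactivated FBS at 37 °C and 5% CO2. They were plated at 50,000 cells/mL and exposed from day 1 for 3 days to compound at 0 up to 100 µM, with DMSO at 1% final. Untreated cells served as controls. Readout was MTT reduction in sextuplicate. IC50 is 50% growth reduction.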
smiles,measurement,setting,value
O=C1C(Cl)=C(OCCOCCOCCOCCOC2=C(Cl)C(=O)c3ccccc3C2=O)C(=O)c2ccccc21,pIC50,MRC5,4.25
same,pIC50,AGS,4.26
same,pIC50,SK-MES-1,4.91
same,pIC50,J82,4.47
same,pIC50,HL-60,4.05
O=C1C(Cl)=C(OCCOCCOCCOC2=C(Cl)C(=O)c3ccccc3C2=O)C(=O)c2ccccc21,pIC50,MRC5,5.40
same,pIC50,AGS,5.28
same,pIC50,SK-MES-1,5.15
same,pIC50,J82,5.07
same,pIC50,HL-60,5.89
O=C1C2=C(OCCOCCOCCO2)C(=O)c2ccccc21,pIC50,MRC5,5.00
same,pIC50,AGS,4.76
same,pIC50,SK-MES-1,5.10
same,pIC50,J82,4.70
same,pIC50,HL-60,5.59
O=C1C2=C(OCCO2)C(=O)c2ccccc21,pIC50,MRC5,4.64
same,pIC50,AGS,4.71
same,pIC50,SK-MES-1,5.08
same,pIC50,J82,4.65
same,pIC50,HL-60,4.70
COCCOC1=C(Cl)C(=O)c2ccccc2C1=O,pIC50,MRC5,5.46
same,pIC50,AGS,5.00
same,pIC50,SK-MES-1,4.78
same,pIC50,J82,4.71
same,pIC50,HL-60,5.77
COC1=C(OC)C(=O)c2ccccc2C1=O,pIC50,MRC5,5.14
same,pIC50,AGS,5.04
same,pIC50,SK-MES-1,5.28
same,pIC50,J82,4.79
same,pIC50,HL-60,5.05
O=C1C2=C(OCCOCCO2)C(=O)c2ccccc21,pIC50,MRC5,4.02
same,pIC50,AGS,4.20
same,pIC50,SK-MES-1,4.79
same,pIC50,J82,4.40
same,pIC50,HL-60,4.67
O=C1C(Cl)=C(OCCOCCOC2=C(Cl)C(=O)c3ccccc3C2=O)C(=O)c2ccccc21,pIC50,MRC5,5.14
same,pIC50,AGS,4.96
same,pIC50,SK-MES-1,4.79
same,pIC50,J82,4.58
same,pIC50,HL-60,5.72
COc1cc([C@@H]2c3cc4c(cc3[C@@H](O[C@@H]3O[C@@H]5CO[C@@H](C)O[C@H]5[C@H](O)[C@H]3O)[C@H]3COC(=O)[C@H]23)OCO4)cc(OC)c1O [ETOPOSIDE],pIC50,MRC5,5.41
same,pIC50,AGS,6.44
same,pIC50,SK-MES-1,5.60
same,pIC50,J82,5.55
same,pIC50,HL-60,6.10
COC1=C(Cl)C(=O)c2ccccc2C1=O,pIC50,MRC5,5.46
same,pIC50,AGS,5.04
same,pIC50,SK-MES-1,4.94
same,pIC50,J82,5.00
same,pIC50,HL-60,5.74
